Here are results for nine molecules from paper PMC2839030 (Chemical research in toxicology, 2010).

Structures are written as SMILES. Read-outs that look alike come from different tables or passages of the source.

Holding throughout (assay type): biochemical
For data set [1], the target named is T1, rat CYP2B1 (Rattus norvegicus, UniProt P00176).
T1 sequence (P00176 1-491): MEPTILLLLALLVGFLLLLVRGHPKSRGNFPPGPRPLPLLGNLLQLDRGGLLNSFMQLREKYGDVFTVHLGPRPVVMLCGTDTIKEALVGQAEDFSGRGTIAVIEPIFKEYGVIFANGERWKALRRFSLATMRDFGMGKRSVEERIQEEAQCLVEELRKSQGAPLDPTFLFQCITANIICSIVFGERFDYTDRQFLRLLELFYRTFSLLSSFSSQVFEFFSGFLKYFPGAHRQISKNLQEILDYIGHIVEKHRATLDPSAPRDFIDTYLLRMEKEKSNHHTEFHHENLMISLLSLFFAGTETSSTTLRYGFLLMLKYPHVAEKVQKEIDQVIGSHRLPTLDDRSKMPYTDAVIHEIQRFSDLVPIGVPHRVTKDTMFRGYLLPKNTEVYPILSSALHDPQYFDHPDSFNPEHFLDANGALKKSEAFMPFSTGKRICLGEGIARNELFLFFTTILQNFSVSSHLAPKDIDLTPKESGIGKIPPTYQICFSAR
In words: 7-Pentoxyresorufin O-depentylation. The gist of the method:
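Rat CYP2B1 supersomes (with P450 reductase and cytochrome b5) in 0.1 M potassium phosphate pH 7.6 with MgCl2, pentoxyresorufin (1.0 mM stock in DMSO) and test compound in DMSO at several concentrations, with a DMSO-only control. Reaction started with NADPH-regenerating system at 37°C; resorufin fluorescence read over time (ex 530/em 585 nm). Rates from second-order curve fits; IC50 from Dixon plot x-intercept.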

In data set [2] the target is T2, CYP1A1 (Homo sapiens, UniProt P04798).
T2 sequence (P04798 1-512): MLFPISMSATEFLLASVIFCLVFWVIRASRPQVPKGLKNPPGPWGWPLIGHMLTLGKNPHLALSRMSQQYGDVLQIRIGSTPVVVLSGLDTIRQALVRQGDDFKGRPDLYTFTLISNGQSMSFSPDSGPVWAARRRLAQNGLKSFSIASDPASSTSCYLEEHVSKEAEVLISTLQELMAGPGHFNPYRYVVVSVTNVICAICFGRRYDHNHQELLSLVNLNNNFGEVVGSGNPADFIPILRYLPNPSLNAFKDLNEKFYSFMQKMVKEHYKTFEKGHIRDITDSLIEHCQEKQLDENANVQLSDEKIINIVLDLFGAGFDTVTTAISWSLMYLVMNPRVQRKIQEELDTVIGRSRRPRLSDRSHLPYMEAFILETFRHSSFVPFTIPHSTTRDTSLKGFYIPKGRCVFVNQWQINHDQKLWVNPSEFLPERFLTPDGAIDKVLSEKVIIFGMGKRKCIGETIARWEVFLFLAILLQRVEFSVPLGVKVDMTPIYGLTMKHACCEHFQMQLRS
In words: 7-Ethoxyresorufin O-deethylation. As to conditions: for Type of inhibition of P450 1A1: pre-incubation assays in the presence and absence of NADPH. The gist of the method:
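Human CYP1A1 supersomes with P450 reductase in 0.1 M phosphate pH 7.6 plus MgCl2, ethoxyresorufin (1.0 mM DMSO stock) and test compound in DMSO at varied concentrations. NADPH-regenerating system starts reaction, 37°C. Product fluorescence ex 530/em 585 nm. Quadratic fit of progress curves, b term as rate. IC50 from Dixon plot x-intercept. Mechanism: 5-min 37°C pre-incubation ± NADPH before substrate.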

In data set [3] the target is T3, human CYP1A2 (Homo sapiens, UniProt P05177).
T3 sequence (P05177 2-516 limits assumed): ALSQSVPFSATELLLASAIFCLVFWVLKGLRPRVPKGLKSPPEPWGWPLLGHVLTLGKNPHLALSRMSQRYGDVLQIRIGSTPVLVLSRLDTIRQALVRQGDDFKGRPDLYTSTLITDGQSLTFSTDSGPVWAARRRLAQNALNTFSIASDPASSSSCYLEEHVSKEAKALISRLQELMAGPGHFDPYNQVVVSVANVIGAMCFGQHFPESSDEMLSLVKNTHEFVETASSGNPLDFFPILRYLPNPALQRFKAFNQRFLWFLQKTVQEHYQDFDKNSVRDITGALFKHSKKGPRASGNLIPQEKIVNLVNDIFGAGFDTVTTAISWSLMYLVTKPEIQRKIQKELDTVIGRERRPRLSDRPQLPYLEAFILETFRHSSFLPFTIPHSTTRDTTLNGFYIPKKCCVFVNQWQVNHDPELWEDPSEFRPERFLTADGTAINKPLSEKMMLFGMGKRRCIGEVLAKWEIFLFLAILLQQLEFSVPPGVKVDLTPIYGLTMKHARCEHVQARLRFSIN
Put plainly: 7-Methoxyresorufin O-demethylation. As to conditions: for Type of inhibition of P450 1A2: pre-incubation assays in the presence and absence of NADPH.

In data set [4] the target is T4, human CYP2A6 (Homo sapiens, UniProt P11509).
T4 sequence (P11509 1-494): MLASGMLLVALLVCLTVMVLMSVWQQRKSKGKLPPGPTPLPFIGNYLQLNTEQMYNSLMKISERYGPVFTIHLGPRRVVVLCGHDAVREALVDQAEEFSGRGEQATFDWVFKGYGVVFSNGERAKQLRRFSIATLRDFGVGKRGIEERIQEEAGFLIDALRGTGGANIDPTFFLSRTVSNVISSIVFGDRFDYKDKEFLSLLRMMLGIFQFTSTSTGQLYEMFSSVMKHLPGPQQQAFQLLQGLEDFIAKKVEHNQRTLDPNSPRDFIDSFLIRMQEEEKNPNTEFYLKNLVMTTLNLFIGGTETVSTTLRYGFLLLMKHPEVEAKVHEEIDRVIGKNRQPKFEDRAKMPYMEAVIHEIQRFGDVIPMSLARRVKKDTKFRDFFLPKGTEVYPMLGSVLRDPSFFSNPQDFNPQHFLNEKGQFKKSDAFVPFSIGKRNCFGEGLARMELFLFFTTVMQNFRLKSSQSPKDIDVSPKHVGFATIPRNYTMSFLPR
In words: Coumarin 7-hydroxylation assay in supersomes.

With `C#Cc1ccc2ccc3cccc4ccc1c2c34` [Compound 1-EP, 1-ethynylpyrene], the 50% inhibitory concentration (IC50) in data set [1] was 0.04 µM; in data set [2], 0.18 µM; in data set [3], 0.32 µM; in data set [4], > 10 µM. Also, the “Type of inhibition of P450 1A1” value in data set [2] was “mechanism-based inhibitors”. In addition, the “Type of inhibition of P450 1A2” value in data set [3] was “mechanism-based inhibitors”.

In the case of `C#Cc1cc2ccccc2c2ccccc12` [Compound 9-Ephen, 9-ethynylphenanthrene], the results for the IC50 in data set [1], in data set [2] and in data set [4] were 0.07 µM, 0.62 µM and > 10 µM, respectively. Further, the “Type of inhibition of P450 1A1” value in data set [2] is “mechanism-based inhibitors”. Besides, the “Type of inhibition of P450 1A2” value in data set [3] was “mechanism-based inhibitors”.

Regarding `CC#Cc1ccc2c(ccc3ccccc32)c1` [Compound 2-MEPhen, 2-(1-propynyl)phenanthrene], the IC50 in data set [1] was > 10 µM; in data set [2] it was 0.16 µM; in data set [3], 0.6 µM; in data set [4], > 10 µM. The “Type of inhibition of P450 1A1” value in data set [2] was “mechanism-based inhibitors”. Moreover, in data set [3], the “Type of inhibition of P450 1A2” value is “mechanism-based inhibitors”.

On to `CC#Cc1ccc2ccc3cccc4ccc1c2c34` [Compound 1-MEP, 1-(1-propynyl)pyrene], for which the IC50 was 0.83 µM in data set [1], 0.02 µM in data set [2], 0.06 µM in data set [3] and > 10 µM in data set [4]. Further, the “Type of inhibition of P450 1A1” value in data set [2] is recorded as “mechanism-based inhibitors”. Also, the “Type of inhibition of P450 1A2” value in data set [3] was “mechanism-based inhibitors”.

Take `C#Cc1ccc2ccc3ccccc3c2c1` [Compound 3-Ephen, 3-ethynylphenanthrene]: the IC50 in data set [1] was 0.48 µM; in data set [2] it was 1.03 µM; in data set [3] it was 0.28 µM; in data set [4], > 10 µM. The “Type of inhibition of P450 1A1” value in data set [2] was “mechanism-based inhibitors”. The “Type of inhibition of P450 1A2” value in data set [3] is given as “mechanism-based inhibitors”.

In the case of `CC#Cc1cc2cccc3ccc4cccc1c4c32` [Compound 4-MEP, 4-(1-propynyl)pyrene], the results for the IC50 in data set [1], in data set [2] and in data set [4] were 2.26 µM, 0.37 µM and > 10 µM, respectively. In addition, the “Type of inhibition of P450 1A1” value in data set [2] is given as “mechanism-based inhibitors”.

As for `CCC#Cc1ccc2ccc3cccc4ccc1c2c34` [Compound 1-EEP, 1-(1-butynyl)pyrene], the IC50 in data set [1] was > 10 µM; in data set [2], 0.72 µM; in data set [3], 0.43 µM; in data set [4], > 10 µM. Also, the “Type of inhibition of P450 1A1” value in data set [2] was “mechanism-based inhibitors”. Moreover, the “Type of inhibition of P450 1A2” value in data set [3] is “mechanism-based inhibitors”.

For the molecule `C#Cc1ccc2c(ccc3ccccc32)c1` [Compound 2-Ephen, 2-ethynylphenanthrene], the IC50 was 0.17 µM in data set [1], 0.61 µM in data set [2], 0.34 µM in data set [3] and > 10 µM in data set [4]. For the same molecule, the “Type of inhibition of P450 1A1” value in data set [2] is on record as “mechanism-based inhibitors”. Also, in data set [3], the “Type of inhibition of P450 1A2” value was “mechanism-based inhibitors”.

With `CC#Cc1cc2ccccc2c2ccccc12` [Compound 9-MEPhen, 9-(1-propynyl)phenanthrene], the IC50 is > 10 µM in data set [1]; 2.63 µM in data set [2]; 2.26 µM in data set [2] (human, pH 7.6, probe 7-ethoxyresorufin); > 10 µM in data set [4]. In addition, in data set [2], the “Type of inhibition of P450 1A1” value is given as “mechanism-based inhibitors”. Moreover, in data set [3], the “Type of inhibition of P450 1A2” value is “mechanism-based inhibitors”.
